A short description of data set [1]: Inhibition of GST-tagged human HER2 V777_G778insCG mutant mutant using poly(Glu, Tyr) 4:1 substrate incubated for 120 mins by kinase-Glo plus luminescent kinase assay. Background: Kinase-Glo measures the ATP left after a reaction by luminescence.
The target in data set [2] is Receptor tyrosine-protein kinase erbB-4 (Homo sapiens) (UniProt Q15303). Nature of the data set: Binding affinity to wild-type human partial length ERBB4 (L690 to K994 residues) expressed in bacterial expression system assessed as residual binding level at 10000 nM by Kinomescan method relative to control. The procedure, abridged: (§1)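 KINOMEScan competition binding panel run at 10,000 nM compound, with results expressed as percent of control binding. S(10) is the fraction of non-mutant kinases below 10% of control, out of 395 tested.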
Sequence of Receptor tyrosine-protein kinase erbB-4 (Homo sapiens) (Q15303 whole entry, the tested form may be a part): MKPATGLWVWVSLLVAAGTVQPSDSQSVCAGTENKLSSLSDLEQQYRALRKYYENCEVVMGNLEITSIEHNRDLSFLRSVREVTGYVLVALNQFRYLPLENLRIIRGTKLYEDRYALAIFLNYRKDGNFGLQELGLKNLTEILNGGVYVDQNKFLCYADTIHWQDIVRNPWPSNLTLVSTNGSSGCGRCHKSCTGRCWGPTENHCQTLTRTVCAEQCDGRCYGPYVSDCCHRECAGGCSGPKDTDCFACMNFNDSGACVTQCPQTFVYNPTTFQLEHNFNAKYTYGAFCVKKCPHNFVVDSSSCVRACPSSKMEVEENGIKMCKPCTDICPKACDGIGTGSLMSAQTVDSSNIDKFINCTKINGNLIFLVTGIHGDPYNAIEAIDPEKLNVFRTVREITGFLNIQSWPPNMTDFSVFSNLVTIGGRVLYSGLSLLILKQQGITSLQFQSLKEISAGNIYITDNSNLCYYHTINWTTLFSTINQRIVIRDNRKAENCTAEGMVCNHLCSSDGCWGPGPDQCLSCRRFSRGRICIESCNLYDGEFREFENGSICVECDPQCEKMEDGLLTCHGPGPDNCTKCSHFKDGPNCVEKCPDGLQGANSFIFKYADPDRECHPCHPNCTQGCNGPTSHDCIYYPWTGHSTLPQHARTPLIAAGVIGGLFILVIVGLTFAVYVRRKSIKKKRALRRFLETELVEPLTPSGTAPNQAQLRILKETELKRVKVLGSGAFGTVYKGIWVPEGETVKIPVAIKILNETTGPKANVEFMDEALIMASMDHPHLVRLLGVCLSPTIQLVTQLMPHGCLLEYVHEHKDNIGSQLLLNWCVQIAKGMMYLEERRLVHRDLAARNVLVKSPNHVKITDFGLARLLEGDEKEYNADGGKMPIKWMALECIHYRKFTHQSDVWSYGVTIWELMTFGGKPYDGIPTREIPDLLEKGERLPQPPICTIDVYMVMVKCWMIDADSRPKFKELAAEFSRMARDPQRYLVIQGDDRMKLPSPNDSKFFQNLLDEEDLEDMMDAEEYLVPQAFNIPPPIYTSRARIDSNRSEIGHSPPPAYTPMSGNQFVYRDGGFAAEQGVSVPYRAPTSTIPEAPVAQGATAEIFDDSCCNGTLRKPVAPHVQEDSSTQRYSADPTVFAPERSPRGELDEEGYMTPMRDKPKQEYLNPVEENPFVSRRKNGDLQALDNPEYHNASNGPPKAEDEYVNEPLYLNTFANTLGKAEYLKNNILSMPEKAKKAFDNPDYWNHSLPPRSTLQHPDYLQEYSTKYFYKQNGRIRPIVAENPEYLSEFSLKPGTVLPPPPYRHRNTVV

Data set [3] deals with T1, Tyrosine-protein kinase TXK (Homo sapiens) (UniProt P42681).
T1 sequence (whole entry): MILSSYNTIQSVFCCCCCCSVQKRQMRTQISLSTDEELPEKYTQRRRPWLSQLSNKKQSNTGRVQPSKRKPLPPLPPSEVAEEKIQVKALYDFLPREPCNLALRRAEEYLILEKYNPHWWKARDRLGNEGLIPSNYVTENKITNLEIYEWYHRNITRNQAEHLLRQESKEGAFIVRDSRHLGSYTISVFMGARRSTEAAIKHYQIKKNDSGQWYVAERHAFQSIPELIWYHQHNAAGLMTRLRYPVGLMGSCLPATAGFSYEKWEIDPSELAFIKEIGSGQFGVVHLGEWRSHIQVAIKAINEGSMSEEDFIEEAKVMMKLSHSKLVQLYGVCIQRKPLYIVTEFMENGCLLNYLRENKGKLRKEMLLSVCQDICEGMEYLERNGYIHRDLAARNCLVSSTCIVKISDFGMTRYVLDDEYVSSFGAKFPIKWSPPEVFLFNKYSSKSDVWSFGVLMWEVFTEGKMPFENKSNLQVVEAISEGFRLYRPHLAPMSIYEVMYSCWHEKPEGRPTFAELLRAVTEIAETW
Nature of the data set: Binding affinity to wild-type human partial length TXK (L238 to W527 residues) expressed in bacterial expression system assessed as residual binding level at 10000 nM by Kinomescan method relative to control. The procedure, abridged:
as §1

Data set [4] is described as follows: Cmax in rat at 23.6 mg/kg, po. Particulars: in vivo. Type of data set: ADME, organism-based. More on the design: dose 23.6 mg/kg, route oral. The procedure, abridged: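 Rat pharmacokinetics: single IV injection at 5 mg/kg or oral dosing at 20 mg/kg (23.6 mg/kg oral for one compound). Plasma parameters t1/2, CL, Vss, AUC(0-inf), Cmax, Tmax and oral bioavailability F were derived from the concentration–time profiles.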

Data set [5] in a line: in vivo. Particulars: rat, po, 23.6 mg/kg.
The nature of data set [6]: in vivo. Conditions: rat, po, 23.6 mg/kg. This is another data set of the same source.

Each structure is given as a SMILES string.

On to `CN(C)C/C=C/C(=O)Nc1cccc(-c2c(-c3ccccc3)oc3ncnc(N[C@H](CO)c4ccccc4)c23)c1`, for which the IC50 – broadly, the concentration that inhibits the measured activity by half – in data set [1] stood at 203 pM. Also, the Activity in data set [2] was 0.05%; in data set [3], under 10%. Besides, the concentration in data set [4] peaked (Cmax) at 508 ng/mL. The AUC(0-inf) (as a rule, the area under the concentration-time curve extrapolated to infinity) in data set [5] came out at 2980 ng·h/mL. For the same compound, the half-life (commonly the time needed for the level to fall by half in the phase considered) in data set [6] was 3.4 h.

For the origin of these results see ChEMBL document CHEMBL4414600, “Discovery of a Furanopyrimidine-Based Epidermal Growth Factor Receptor Inhibitor (DBPR112) as a Clinical Candidate for the Treatment of Non-Small Cell Lung Cancer” (J Med Chem, 2019).
